In ChEMBL document CHEMBL2034835, “A solvent free, four-component synthesis and 1,3-dipolar cycloaddition of 4(H)-pyrans with nitrile oxides: synthesis and discovery of antimycobacterial activity of enantiomerically pure 1,2,4-oxadiazoles” (2012):
In brackets after ≈: the same amount, converted by molar mass.

What was measured:
Type in all cases: functional
[1] = system: Mycobacterium tuberculosis; test: Antitubercular activity against Mycobacterium tuberculosis H37Rv after 28 days by agar dilution method
Procedure, shortened: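 Agar dilution, following NCCLS guidance, on Middlebrook 7H11 with OADC supplement containing ten-fold serial dilutions of drug. H37Rv inoculum was taken from fresh 7H11/OADC slants, adjusted to 1 mg/mL wet weight in 0.05% Tween 80 saline and diluted 10^-2 to about 10^7 cfu/mL. 5 µL was spotted per tube and incubated at 37 °C for 28 days. MIC is the lowest concentration giving complete growth inhibition.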

[2] = system: Mycobacterium tuberculosis; test: Ratio of ethambutol MIC to compound MIC for Mycobacterium tuberculosis H37Rv
[3] = system: Mycobacterium tuberculosis; test: Ratio of ciprofloxacin MIC to compound MIC for Mycobacterium tuberculosis H37Rv
[4] = system: Mycobacterium tuberculosis; test: Ratio of rifampicin MIC to compound MIC for Mycobacterium tuberculosis H37Rv
[5] = system: Mycobacterium tuberculosis; test: Ratio of isoniazid MIC to compound MIC for Mycobacterium tuberculosis H37Rv
[6] = Mycobacterium tuberculosis, H37Rv, 672 h, read-out: MIC

SMILES | MIC [1] [µM] | MIC [1, 6] [µM] | further results
Cc1ccc(/C=C2\CN([C@H](C)c3ccccc3)CC3=C2OC(N)=C(c2nc(-c4ccccc4)no2)C3c2ccc(C)cc2)cc1 (stereo in doubt; 10c) | 5.28 (≈ 3.13 µg/mL) | – | –
Cc1ccc(/C=C2\CN([C@H](C)c3ccccc3)CC3=C2OC(N)=C(c2nc(-c4ccccc4)no2)C3c2ccc(C)cc2)cc1 (stereo in doubt; 9c) | – | 10.5 (≈ 6.25 µg/mL) | –
C[C@H](c1ccccc1)N1CC2=C(OC(N)=C(c3nc(-c4ccccc4)no3)C2c2cccc3ccccc23)/C(=C/c2cccc3ccccc23)C1 (stereo in doubt; 9i) | 18.8 (≈ 12.5 µg/mL) | – | –
CO[C@H]1/C=C/O[C@@]2(C)Oc3c(C)c(O)c4c(O)c(c(/C=N/N5CCN(C)CC5)c(O)c4c3C2=O)NC(=O)/C(C)=C\C=C\[C@H](C)[C@H](O)[C@@H](C)[C@@H](O)[C@@H](C)[C@H](OC(C)=O)[C@@H]1C [RIFAMPIN] | – | 0.12 (≈ 0.0988 µg/mL) | –
C[C@H](c1ccccc1)N1CC2=C(OC(N)=C(c3nc(-c4ccc(Cl)cc4)no3)C2c2ccccc2Cl)/C(=C/c2ccccc2Cl)C1 (stereo in doubt; 9f) | 0.6 (≈ 0.401 µg/mL) | – | –
C[C@H](c1ccccc1)N1CC2=C(OC(N)=C(c3nc(-c4ccccc4)no3)C2c2ccccc2Cl)/C(=C/c2ccccc2Cl)C1 (stereo in doubt; 9e) | – | 1.23 (≈ 0.779 µg/mL) | –
C[C@H](c1ccccc1)N1CC2=C(OC(N)=C(c3nc(-c4ccc(Cl)cc4)no3)C2c2ccc(Cl)cc2Cl)/C(=C/c2ccc(Cl)cc2Cl)C1 (stereo in doubt; 9h) | 0.27 (≈ 0.199 µg/mL) | – | –
C[C@H](c1ccccc1)N1CC2=C(OC(N)=C(c3nc(-c4ccccc4)no3)C2c2cccc3ccccc23)/C(=C/c2cccc3ccccc23)C1 (stereo in doubt; 10i) | 4.71 (≈ 3.13 µg/mL) | – | –
C[C@H](c1ccccc1)N1CC2=C(OC(N)=C(c3nc(-c4ccccc4)no3)C2c2ccccc2)/C(=C/c2ccccc2)C1 (stereo in doubt; 9a) | 11.07 (≈ 6.25 µg/mL) | – | –
C[C@H](c1ccccc1)N1CC2=C(OC(N)=C(c3nc(-c4ccc(Cl)cc4)no3)C2c2ccccc2)/C(=C/c2ccccc2)C1 (stereo in doubt; 9b) | 5.22 (≈ 3.13 µg/mL) | – | –
Cc1ccc(/C=C2\CN([C@H](C)c3ccccc3)CC3=C2OC(N)=C(c2nc(-c4ccc(Cl)cc4)no2)C3c2ccc(C)cc2)cc1 (stereo in doubt; 9d) | 2.49 (≈ 1.56 µg/mL) | – | –
C[C@H](c1ccccc1)N1CC2=C(OC(N)=C(c3nc(-c4ccc(Cl)cc4)no3)C2c2ccc(Cl)cc2Cl)/C(=C/c2ccc(Cl)cc2Cl)C1 (stereo in doubt; 10h) | 0.07 (≈ 0.0516 µg/mL) | – | Ratio [2]: 109; Ratio [3]: 67.3; Ratio [4]: 1.7; Ratio [5]: 5.1
CC[C@@H](CO)NCCN[C@@H](CC)CO [ETHAMBUTOL] | – | 7.64 (≈ 1.56 µg/mL) | –
C[C@H](c1ccccc1)N1CC2=C(OC(N)=C(c3nc(-c4ccc(Cl)cc4)no3)C2c2cccc3ccccc23)/C(=C/c2cccc3ccccc23)C1 (stereo in doubt; 9j) | – | 8.94 (≈ 6.25 µg/mL) | –
C[C@H](c1ccccc1)N1CC2=C(OC(N)=C(c3nc(-c4ccc(Cl)cc4)no3)C2c2cccc3ccccc23)/C(=C/c2cccc3ccccc23)C1 (stereo in doubt; 10j) | 4.48 (≈ 3.13 µg/mL) | – | –
C[C@H](c1ccccc1)N1CC2=C(OC(N)=C(c3nc(-c4ccc(Cl)cc4)no3)C2c2ccccc2)/C(=C/c2ccccc2)C1 (stereo in doubt; 10b) | 2.6 (≈ 1.56 µg/mL) | – | –
NNC(=O)c1ccncc1 [ISONIAZID] | – | 0.36 (≈ 0.0494 µg/mL) | –
C[C@H](c1ccccc1)N1CC2=C(OC(N)=C(c3nc(-c4ccccc4)no3)C2c2ccc(Cl)cc2Cl)/C(=C/c2ccc(Cl)cc2Cl)C1 (stereo in doubt; 10g) | 0.57 (≈ 0.4 µg/mL) | – | –
C[C@H](c1ccccc1)N1CC2=C(OC(N)=C(c3nc(-c4ccccc4)no3)C2c2ccccc2)/C(=C/c2ccccc2)C1 (stereo in doubt; 10a) | 2.76 (≈ 1.56 µg/mL) | – | –
Cc1ccc(/C=C2\CN([C@H](C)c3ccccc3)CC3=C2OC(N)=C(c2nc(-c4ccc(Cl)cc4)no2)C3c2ccc(C)cc2)cc1 (stereo in doubt; 10d) | 0.64 (≈ 0.401 µg/mL) | – | –
C[C@H](c1ccccc1)N1CC2=C(OC(N)=C(c3nc(-c4ccccc4)no3)C2c2ccc(Cl)cc2Cl)/C(=C/c2ccc(Cl)cc2Cl)C1 (stereo in doubt; 9g) | – | 1.11 (≈ 0.78 µg/mL) | –
C[C@H](c1ccccc1)N1CC2=C(OC(N)=C(c3nc(-c4ccccc4)no3)C2c2ccccc2Cl)/C(=C/c2ccccc2Cl)C1 (stereo in doubt; 10e) | 0.63 (≈ 0.399 µg/mL) | – | –
C[C@H](c1ccccc1)N1CC2=C(OC(N)=C(c3nc(-c4ccc(Cl)cc4)no3)C2c2ccccc2Cl)/C(=C/c2ccccc2Cl)C1 (stereo in doubt; 10f) | 0.15 (≈ 0.1 µg/mL) | – | –
